Measurements as given in paper PMC4415995 (Advances in Therapy, 2015).
Read-outs that look alike come from different tables or passages of the source. Marks after values point to notes of the source that are not given here.

Experiments:
[1] = tested on: Japanese patients with T2DM; assay: Plasma glucose concentrations, 7-day once-daily dosing; assay type: in vivo, human
Method in brief: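 Plasma glucose was measured by a glucose dehydrogenase enzymatic UV method. Sampling was pre-breakfast/pre-dose and 0.5–24 h after breakfast on Day −1, after dosing on Days 1 and 7, and pre-breakfast on Days 11 and 14. Standardized ~600 kcal meals were given, with lunch and dinner at 4 and 12 h. AUC, Cmax and tmax were non-compartmental. MPG was the mean of the 0, 2, 4, 6, 12, 14 and 16 h values. LS mean difference vs placebo with 95% CI.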

[2] = tested on: Japanese patients with T2DM; assay: Urinary glucose excretion; assay type: in vivo, human
Method in brief: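 Dosing was once daily, 0.5–5 mg or placebo, before a standardized ~600 kcal breakfast. Read-outs were 24-h cumulative UGE, total UGE and per-interval UGE rate, plus change from Day −1. LS mean difference vs placebo with 95% CI.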

[3] = tested on: Japanese patients with T2DM; conditions: cited from earlier work

Structure (SMILES): CCOc1ccc(Cc2cc([C@@H]3S[C@H](CO)[C@@H](O)[C@H](O)[C@H]3O)c(OC)cc2C)cc1 [Luseogliflozin, (1S)-1,5-anhydro-1-[5-(4-ethoxybenzyl)-2-methoxy-4-methylphenyl]-1-thio-D-glucitol]
- MPG0–16h ([1]; 2.5 mg OD, Day 7): 181 ± 21.2 mg/dL
- MPG0–16h LS mean difference vs placebo (95% CI) ([1]; 2.5 mg OD, Day 7): −50.1 (−66.7, −33.4)* mg/dL
- Plasma glucose AUC0–4h (after breakfast) ([1]; 2.5 mg OD, Day 7): 738 ± 102 mg·h/dL
- Plasma glucose AUC0–4h (after breakfast) LS mean difference vs placebo (95% CI) ([1]; 2.5 mg OD, Day 7): −221 (−297, −145)* mg h/dL
- Plasma glucose AUC4–8h (after lunch) ([1]; 2.5 mg OD, Day 7): 802 ± 127 mg·h/dL
- Plasma glucose AUC4–8h (after lunch) LS mean difference vs placebo (95% CI) ([1]; 2.5 mg OD, Day 7): −250 (−348, −152)* mg h/dL
- Plasma glucose AUC12–16h (after dinner) ([1]; 2.5 mg OD, Day 7): 828 ± 63.2 mg·h/dL
- Plasma glucose AUC12–16h (after dinner) LS mean difference vs placebo (95% CI) ([1]; 2.5 mg OD, Day 7): −149 (−224, −73.6)* mg h/dL
- Plasma glucose C max0–4h (after breakfast) ([1]; 2.5 mg OD, Day 7): 219 ± 26.3 mg/dL
- Plasma glucose C max4–8h (after lunch) ([1]; 2.5 mg OD, Day 7): 230 ± 30.0 mg/dL
- Plasma glucose C max4–8h (after lunch) LS mean difference vs placebo (95% CI) ([1]; 2.5 mg OD, Day 7): −65.6 (−94.0, −37.1)* mg/dL
- Plasma glucose C max12–16h (after dinner) ([1]; 2.5 mg OD, Day 7): 250 ± 23.3 mg/dL
- Plasma glucose C max12–16h (after dinner) LS mean difference vs placebo (95% CI) ([1]; 2.5 mg OD, Day 7): −36.2 (−61.2, −11.3)* mg/dL
- FPG (24 h after dose) ([1]; 5 mg OD, Day 1): 132 ± 12 mg/dL
- FPG (24 h after dose) LS mean difference vs placebo (95% CI) ([1]; 5 mg OD, Day 1): −20.8 (−29.5, −12.1)* mg/dL
- MPG0–16h ([1]; 5 mg OD, Day 1): 173 ± 26.7 mg/dL
- MPG0–16h LS mean difference vs placebo (95% CI) ([1]; 5 mg OD, Day 1): −27.4 (−37.4, −17.4)* mg/dL
- Plasma glucose AUC0–4h (after breakfast) ([1]; 5 mg OD, Day 1): 752 ± 87.6 mg·h/dL
- Plasma glucose AUC0–4h (after breakfast) LS mean difference vs placebo (95% CI) ([1]; 5 mg OD, Day 1): −100 (−154, −46.5)* mg h/dL
- Plasma glucose AUC4–8h (after lunch) ([1]; 5 mg OD, Day 1): 710 ± 120 mg·h/dL
- Plasma glucose AUC4–8h (after lunch) LS mean difference vs placebo (95% CI) ([1]; 5 mg OD, Day 1): −104 (−183, −25.1)* mg h/dL
- Plasma glucose AUC12–16h (after dinner) ([1]; 5 mg OD, Day 1): 766 ± 118 mg·h/dL
- Plasma glucose AUC12–16h (after dinner) LS mean difference vs placebo (95% CI) ([1]; 5 mg OD, Day 1): −133 (−184, −81.7)* mg h/dL
- Plasma glucose C max0–4h (after breakfast) ([1]; 5 mg OD, Day 1): 231 ± 16.6 mg/dL
- Plasma glucose C max4–8h (after lunch) ([1]; 5 mg OD, Day 1): 207 ± 33.1 mg/dL
- Plasma glucose C max4–8h (after lunch) LS mean difference vs placebo (95% CI) ([1]; 5 mg OD, Day 1): −32.4 (−56.5, −8.28)* mg/dL
- Plasma glucose C max12–16h (after dinner) ([1]; 5 mg OD, Day 1): 225 ± 33.2 mg/dL
- Plasma glucose C max12–16h (after dinner) LS mean difference vs placebo (95% CI) ([1]; 5 mg OD, Day 1): −41.8 (−60.2, −23.5)* mg/dL
- FPG (24 h after dose) ([1]; 5 mg OD, Day 7): 126 ± 13 mg/dL
- FPG (24 h after dose) LS mean difference vs placebo (95% CI) ([1]; 5 mg OD, Day 7): −30.6 (−43.1, −18.1)* mg/dL
- MPG0–16h ([1]; 5 mg OD, Day 7): 168 ± 27.8 mg/dL
- MPG0–16h LS mean difference vs placebo (95% CI) ([1]; 5 mg OD, Day 7): −38.9 (−55.7, −22.1)* mg/dL
- Plasma glucose AUC0–4h (after breakfast) ([1]; 5 mg OD, Day 7): 708 ± 87.5 mg·h/dL
- Plasma glucose AUC0–4h (after breakfast) LS mean difference vs placebo (95% CI) ([1]; 5 mg OD, Day 7): −162 (−239, −84.9)* mg h/dL
- Plasma glucose AUC4–8h (after lunch) ([1]; 5 mg OD, Day 7): 710 ± 105 mg·h/dL
- Plasma glucose AUC4–8h (after lunch) LS mean difference vs placebo (95% CI) ([1]; 5 mg OD, Day 7): −184 (−284, −84.3)* mg h/dL
- Plasma glucose AUC12–16h (after dinner) ([1]; 5 mg OD, Day 7): 755 ± 137 mg·h/dL
- Plasma glucose AUC12–16h (after dinner) LS mean difference vs placebo (95% CI) ([1]; 5 mg OD, Day 7): −131 (−205, −57.5)* mg h/dL
- Plasma glucose C max0–4h (after breakfast) ([1]; 5 mg OD, Day 7): 222 ± 19.4 mg/dL
- Plasma glucose C max4–8h (after lunch) ([1]; 5 mg OD, Day 7): 211 ± 35.1 mg/dL
- Plasma glucose C max4–8h (after lunch) LS mean difference vs placebo (95% CI) ([1]; 5 mg OD, Day 7): −41.0 (−69.8, −12.1)* mg/dL
- Plasma glucose C max12–16h (after dinner) ([1]; 5 mg OD, Day 7): 223 ± 38.8 mg/dL
- Plasma glucose C max12–16h (after dinner) LS mean difference vs placebo (95% CI) ([1]; 5 mg OD, Day 7): −33.7 (−58.4, −9.02)* mg/dL
- UGE0–24h ([2]; 0.5 mg OD, Day 1): 81.5 ± 33.2 g
- UGE0–24h LS mean difference vs placebo (95% CI) ([2]; 0.5 mg OD, Day 1): 46.4 (32.9, 60.0)* g
- Least-squares mean difference in 24-h UGE vs placebo ([2]; 0.5 mg OD, Day 7): 49.2 g/day
- UGE0–24h ([2]; 0.5 mg OD, Day 7): 81.7 ± 30.1 g
- UGE0–24h LS mean difference vs placebo (95% CI) ([2]; 0.5 mg OD, Day 7): 49.2 (27.9, 70.5)* g
- UGE0–24h LS mean difference vs placebo (95% CI) ([2]; 0.5 mg OD, Day 7, listed as luseogliflozin): 49.2 g
- UGE0–24h ([2]; 1 mg OD, Day 1): 75.1 ± 23.3 g
- UGE0–24h LS mean difference vs placebo (95% CI) ([2]; 1 mg OD, Day 1): 58.9 (45.7, 72.1)* g
- Least-squares mean difference in 24-h UGE vs placebo ([2]; 1 mg OD, Day 7): 66.5 g/day
- UGE0–24h ([2]; 1 mg OD, Day 7): 85.3 ± 18.8 g
- UGE0–24h LS mean difference vs placebo (95% CI) ([2]; 1 mg OD, Day 7): 66.5 (45.8, 87.1)* g
- UGE0–24h LS mean difference vs placebo (95% CI) ([2]; 1 mg OD, Day 7, listed as luseogliflozin): 66.5 g
- UGE0–24h ([2]; 2.5 mg OD, Day 1): 139 ± 31.1 g
- UGE0–24h LS mean difference vs placebo (95% CI) ([2]; 2.5 mg OD, Day 1): 91.7 (78.1, 105)* g
- Least-squares mean difference in 24-h UGE vs placebo ([2]; 2.5 mg OD, Day 7): 89.4 g/day
- UGE0–24h ([2]; 2.5 mg OD, Day 7): 131 ± 29.9 g
- UGE0–24h LS mean difference vs placebo (95% CI) ([2]; 2.5 mg OD, Day 7): 89.4 (68.2, 111)* g
- UGE0–24h LS mean difference vs placebo (95% CI) ([2]; 2.5 mg OD, Day 7, listed as luseogliflozin): 89.4 g
- energy loss equivalent to the increase in UGE ([2]; 5 mg OD): approximately 400 kcal
- increase in UGE ([2]; 5 mg OD): about 100 g glucose/day
- UGE0–24h ([2]; 5 mg OD, Day 1): 116 ± 29.0 g
- UGE0–24h LS mean difference vs placebo (95% CI) ([2]; 5 mg OD, Day 1): 101 (87.6, 114)* g
- Least-squares mean difference in 24-h UGE vs placebo ([2]; 5 mg OD, Day 7): 101 g/day
- UGE0–24h ([2]; 5 mg OD, Day 7): 120 ± 33.1 g
- UGE0–24h LS mean difference vs placebo (95% CI) ([2]; 5 mg OD, Day 7): 101 (80.7, 122)* g
- UGE0–24h LS mean difference vs placebo (95% CI) ([2]; 5 mg OD, Day 7, listed as luseogliflozin): 101 g
- time for UGE to return toward the baseline value after treatment discontinuation ([2]; each dose group): 1 to 3 days
- incidence of hypoglycemia ([3]; 0.5 mg, Phase II, 1/60): 1.7%
- incidence of AEs related to genital infection ([3]; 2.5 mg, Phase III, 1/79): 1.3%
- incidence of hypoglycemia ([3]; 2.5 mg, Phase III, 1/79): 1.3%
- incidence of pollakiuria ([3]; 2.5 mg, Phase III, 2/79): 2.5%
- incidence of AEs related to renal function ([3]; 2.5 mg, Phase III, 6/79): 7.6%
- body weight change ([3]; 2.5 mg, over 24 weeks of treatment): -2.70 kg
- incidence of hypoglycemia ([3]; 5 mg, Phase II, 1/54): 1.9%
- episodes of volume depletion ([3]; Phase III study): no episodes
